# Assay results from ChEMBL document CHEMBL3108709, “Diversity-oriented synthesis yields a new drug lead for treatment of chagas disease” (ACS Med Chem Lett, 2014).
# The source made the active and inactive calls. No cut-off for these calls is given here.
# Columns and labels:
# [1] = test system: Trypanosoma cruzi; assay: Antitrypanosomal activity against Trypanosoma cruzi Tulahuen infected in mouse NIH/3T3 cells assessed as multimode parasite growth inhibition after 4 days by beta-galactosidase reporter gene assay; format: functional, organism-based; details: NIH3T3, 96 h
# Procedure, shortened: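 Recombinant Tulahuen T. cruzi stably expressing a beta-galactosidase reporter, cocultured with mouse NIH/3T3 fibroblast host cells. Compounds added to host cells before infection with parasites; growth inhibition read by reporter; IC50 in nM.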
# [2] = Metabolic stability in mouse microsomes assessed as compound remaining at 1 uM after 1 hr; format: ADME, Microsome; details: read-out: Stability
# Procedure, shortened: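 Mouse liver microsomes incubated 1 h with compound at 1 μM; result expressed as percent of compound remaining.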
# [3] = Plasma protein binding in human; format: ADME, cell-free; details: read-out: PPB (converted)
# [4] = test system: Trypanosoma cruzi; assay: Antitrypanosomal activity against amastigote stage of Trypanosoma cruzi Tulahuen infected in rat L6 cells assessed as parasite growth inhibition after 96 hrs by beta-galactosidase reporter gene assay; format: functional, organism-based; details: L6, 96 h
# [5] = Solubility of the compound in phosphate buffer saline; format: physicochemical
# [6] = test system: Trypanosoma cruzi; assay: Trypanocidal activity against Trypanosoma cruzi CA-I/72 infected in BESM cells assessed as parasite re-emergence at 40 nM treated for 29 days measured after 36 days; format: functional, organism-based
# Procedure, shortened: (§1)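 T. cruzi-infected bovine embryo skeletal muscle (BESM) cells treated with varying compound concentrations for 20 or 29 days, compound refreshed every other day, then followed up to 36 days post-treatment. Trypomastigote emergence into medium checked visually daily through treatment and post-treatment phases; no re-emergence taken as trypanocidal, delayed emergence as trypanostatic.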
# [7] = test system: Trypanosoma cruzi; assay: Trypanocidal activity against Trypanosoma cruzi CA-I/72 infected in BESM cells assessed as parasite re-emergence at 40 nM measured over 29 days of drug treatment; format: functional, organism-based; procedure, shortened: as §1
# [8] = Fraction unbound in human plasma; format: ADME, cell-free
# [9] = test system: Trypanosoma cruzi; assay: Trypanocidal activity against Trypanosoma cruzi CA-I/72 infected in BESM cells assessed as parasite re-emergence at 6.6 uM measured over 20 days of drug treatment; format: functional, organism-based; procedure, shortened: as §1
# [10] = test system: Trypanosoma cruzi; assay: Trypanocidal activity against Trypanosoma cruzi CA-I/72 infected in BESM cells assessed as parasite re-emergence at 6.6 uM treated for 20 days measured after 37 days; format: functional, organism-based; procedure, shortened: as §1
# [11] = test system: Trypanosoma cruzi; assay: Trypanocidal activity against Trypanosoma cruzi CA-I/72 infected in BESM cells assessed as parasite re-emergence at 740 nM treated for 20 days measured after 37 days; format: functional, organism-based; procedure, shortened: as §1
# [12] = test system: Trypanosoma cruzi; assay: Trypanocidal activity against Trypanosoma cruzi CA-I/72 infected in BESM cells assessed as parasite re-emergence at 740 nM measured over 20 days of drug treatment; format: functional, organism-based; procedure, shortened: as §1
# [13] = test system: Trypanosoma cruzi; assay: Trypanocidal activity against Trypanosoma cruzi CA-I/72 infected in BESM cells assessed as parasite re-emergence at 250 nM treated for 20 days measured after 4 days; format: functional, organism-based; procedure, shortened: as §1
# [14] = test system: Trypanosoma cruzi; assay: Trypanocidal activity against Trypanosoma cruzi CA-I/72 infected in BESM cells assessed as parasite re-emergence at 250 nM measured over 20 days of drug treatment; format: functional, organism-based; procedure, shortened: as §1
# [15] = test system: Trypanosoma cruzi; assay: Trypanocidal activity against Trypanosoma cruzi CA-I/72 infected in BESM cells assessed as parasite re-emergence at 370 nM treated for 29 days measured after 36 days; format: functional, organism-based; procedure, shortened: as §1
# [16] = test system: Trypanosoma cruzi; assay: Trypanocidal activity against Trypanosoma cruzi CA-I/72 infected in BESM cells assessed as parasite re-emergence at 370 nM measured over 29 days of drug treatment; format: functional, organism-based; procedure, shortened: as §1
# [17] = test system: Plasma; assay: Metabolic stability in human plasma; format: ADME, cell-free
smiles,measurement,setting,value
C[C@H]1CN([C@@H](C)CO)C(=O)c2cccc(NC(=O)c3ccncc3)c2O[C@@H]1CN(C)Cc1ccccc1C(F)(F)F,IC50,[1],0.034 µM
C[C@H](CO)N1C[C@H](C)[C@@H](CN(C)Cc2ccc(Oc3ccccc3)cc2)Oc2c(NC(=O)c3ccncc3)cccc2C1=O,"remaining at 1 h, 1 µM",[2],70%
same,fraction unbound,[3],0.01
same,IC50,[4],0.031 µM
same,solubility,[5],2 µM
same,IC50,[1],0.002 µM
C[C@H]1CN([C@@H](C)CO)C(=O)c2cccc(NC(=O)c3ccncc3)c2O[C@@H]1CN(C)Cc1cccc(Cl)c1Cl,IC50,[1],0.025 µM
CC(C)N1C[C@H](C)[C@@H](CN(C)Cc2ccc(Oc3ccccc3)cc2)Oc2c(NC(=O)C3CCN(C)CC3)cccc2C1=O,IC50,[1],1.2 µM
C[C@H]1CN([C@@H](C)CO)C(=O)c2cccc(NC(=O)c3ccncc3)c2O[C@H]1CN(C)Cc1ccc(Oc2ccccc2)cc1,Activity,[6],Active
same,Activity,[7],Active
same,"remaining at 1 h, 1 µM",[2],< 1%
same,fraction unbound,[3],0.05
same,IC50,[4],0.059 µM
same,solubility,[5],93 µM
same,IC50,[1],0.023 µM
same,fraction unbound,[8],0.05
CC(C)N1C[C@H](C)[C@@H](CN(C)Cc2ccc(Oc3ccccc3)cc2)Oc2c(NC(=O)c3ccccn3)cccc2C1=O,IC50,[1],0.344 µM
C[C@H]1CN([C@@H](C)CO)C(=O)c2cccc(NC(=O)c3ccncc3)c2O[C@@H]1CN(C)Cc1ccc(Cl)cc1Cl,IC50,[1],0.027 µM
O=C(Cn1ccnc1[N+](=O)[O-])NCc1ccccc1,Activity,[9],Active
same,Activity,[10],Active
Cc1ccc(CN(C)C[C@H]2Oc3c(NC(=O)c4ccncc4)cccc3C(=O)N([C@@H](C)CO)C[C@@H]2C)cc1,IC50,[1],0.014 µM
COc1ccccc1CN(C)C[C@H]1Oc2c(NC(=O)c3ccncc3)cccc2C(=O)N([C@@H](C)CO)C[C@@H]1C,IC50,[1],0.078 µM
C[C@H]1CN([C@@H](C)CO)C(=O)c2cccc(NC(=O)c3ccncc3)c2O[C@@H]1CN(C)Cc1cccc(C(F)(F)F)c1,IC50,[1],0.001 µM
C[C@H]1CN([C@@H](C)CO)C(=O)c2cccc(NC(=O)c3ccncc3)c2O[C@@H]1CN(C)Cc1ccc(Oc2ccccc2)cc1,Activity,[11],Active
same,Activity,[12],Active
same,Activity,[13],inactive
same,Activity,[14],inactive
same,Activity,[6],Active
same,Activity,[7],Active
same,"remaining at 1 h, 1 µM",[2],77%
same,fraction unbound,[3],0.01
same,IC50,[4],0.016 µM
same,solubility,[5],1 µM
same,IC50,[1],0.001 µM
C[C@@H]1CN([C@H](C)CO)C(=O)c2cccc(NC(=O)c3ccncc3)c2O[C@H]1CN(C)Cc1ccc(Oc2ccccc2)cc1,Activity,[6],Active
same,Activity,[7],Active
same,"remaining at 1 h, 1 µM",[2],1%
same,fraction unbound,[3],0.01
same,IC50,[4],0.022 µM
same,solubility,[5],1 µM
same,IC50,[1],0.005 µM
C[C@H]1CN([C@@H](C)CO)C(=O)c2cccc(NC(=O)c3ccncc3)c2O[C@@H]1CN(C)Cc1c(Cl)cccc1Cl,IC50,[1],0.445 µM
C[C@@H]1CN([C@H](C)CO)C(=O)c2cccc(NC(=O)c3ccncc3)c2O[C@@H]1CN(C)Cc1ccc(Oc2ccccc2)cc1,"remaining at 1 h, 1 µM",[2],< 1%
same,fraction unbound,[3],0.05
same,IC50,[4],1.2 µM
same,solubility,[5],86 µM
same,IC50,[1],0.26 µM
same,fraction unbound,[8],0.05
C[C@H](CO)N1C[C@H](C)[C@H](CN(C)Cc2ccc(Oc3ccccc3)cc2)Oc2c(NC(=O)c3ccncc3)cccc2C1=O,Activity,[15],Active
same,Activity,[16],Active
same,Stability,[17],Unstable
same,"remaining at 1 h, 1 µM",[2],< 1%
same,IC50,[4],0.075 µM
same,solubility,[5],98 µM
same,IC50,[1],0.016 µM
C[C@H]1CN([C@@H](C)CO)C(=O)c2cccc(NC(=O)c3ccncc3)c2O[C@@H]1CN(C)Cc1ccccc1Cl,IC50,[1],0.165 µM
CC(C)N1C[C@H](C)[C@@H](CN(C)Cc2ccc(Oc3ccccc3)cc2)Oc2c(NC(=O)C3CCNCC3)cccc2C1=O,IC50,[1],1 µM
C[C@@H]1CN([C@@H](C)CO)C(=O)c2cccc(NC(=O)c3ccncc3)c2O[C@@H]1CN(C)Cc1ccc(Oc2ccccc2)cc1,"remaining at 1 h, 1 µM",[2],< 1%
same,fraction unbound,[3],0.05
same,IC50,[4],0.67 µM
same,solubility,[5],87 µM
same,IC50,[1],0.45 µM
same,fraction unbound,[8],0.05
CC(C)N1C[C@H](C)[C@@H](CN(C)Cc2ccc(Oc3ccccc3)cc2)Oc2c(NC(=O)c3ccccc3)cccc2C1=O,IC50,[1],0.5 µM
C[C@H]1CN([C@@H](C)CO)C(=O)c2cccc(NC(=O)c3ccncc3)c2O[C@@H]1CN(C)Cc1ccc(Cl)cc1,IC50,[1],0.001 µM
CC(C)N1C[C@H](C)[C@@H](CN(C)Cc2ccc(Oc3ccccc3)cc2)Oc2c(NC(=O)c3cccnc3)cccc2C1=O,IC50,[1],0.045 µM
C[C@H]1CN([C@@H](C)CO)C(=O)c2cccc(NC(=O)c3ccncc3)c2O[C@@H]1CN(C)Cc1cc(Cl)ccc1Cl,IC50,[1],0.057 µM
Cc1cccc(CN(C)C[C@H]2Oc3c(NC(=O)c4ccncc4)cccc3C(=O)N([C@@H](C)CO)C[C@@H]2C)c1,IC50,[1],0.001 µM
CC(C)N1C[C@H](C)[C@@H](CN(C)Cc2ccc(Cl)cc2)Oc2c(NC(=O)c3ccncc3)cccc2C1=O,IC50,[4],0.061 µM
same,IC50,[1],0.001 µM
C[C@H]1CN([C@@H](C)CO)C(=O)c2cccc(NC(=O)c3ccncc3)c2O[C@@H]1CN(C)Cc1ccc(Cl)c(Cl)c1,IC50,[4],0.083 µM
same,solubility,[5],64 µM
same,IC50,[1],< 0.001 µM
CC(C)N1C[C@H](C)[C@@H](CN(C)Cc2ccccc2Cl)Oc2c(NC(=O)c3ccncc3)cccc2C1=O,IC50,[1],0.045 µM
C[C@@H]1CN([C@@H](C)CO)C(=O)c2cccc(NC(=O)c3ccncc3)c2O[C@H]1CN(C)Cc1ccc(Oc2ccccc2)cc1,Activity,[6],Active
same,Activity,[7],Active
same,"remaining at 1 h, 1 µM",[2],2%
same,fraction unbound,[3],0.01
same,IC50,[4],0.024 µM
same,solubility,[5],1 µM
same,IC50,[1],0.001 µM
Cc1ccccc1CN(C)C[C@H]1Oc2c(NC(=O)c3ccncc3)cccc2C(=O)N([C@@H](C)CO)C[C@@H]1C,IC50,[1],0.056 µM
CC(C)N1C[C@H](C)[C@@H](CN(C)Cc2ccccc2)Oc2c(NC(=O)c3ccncc3)cccc2C1=O,IC50,[1],< 0.001 µM
C[C@H]1CN([C@@H](C)CO)C(=O)c2cccc(NC(=O)c3ccncc3)c2O[C@@H]1CN(C)Cc1cccc(Cl)c1,IC50,[1],0.015 µM
C[C@H]1CN([C@@H](C)CO)C(=O)c2cccc(NC(=O)c3ccncc3)c2O[C@@H]1CN(C)Cc1ccncc1,solubility,[5],100 µM
same,IC50,[1],> 32 µM
C[C@H]1CN([C@@H](C)CO)C(=O)c2cccc(NC(=O)c3ccncc3)c2O[C@@H]1CN(C)Cc1ccc(C(F)(F)F)cc1,IC50,[4],0.422 µM
same,IC50,[1],0.013 µM
C[C@H]1CN([C@@H](C)CO)C(=O)c2cccc(NC(=O)c3ccncc3)c2O[C@@H]1CN(C)Cc1ccc(-c2ccccc2)cc1,IC50,[1],0.01 µM
COc1cccc(CN(C)C[C@H]2Oc3c(NC(=O)c4ccncc4)cccc3C(=O)N([C@@H](C)CO)C[C@@H]2C)c1,IC50,[1],0.057 µM
C[C@H]1CN([C@@H](C)CO)C(=O)c2cccc(NC(=O)c3ccncc3)c2O[C@@H]1CN(C)Cc1ccc(Cl)c(F)c1,IC50,[1],0.001 µM
CC(C)N1C[C@H](C)[C@@H](CN(C)Cc2ccc(Oc3ccccc3)cc2)Oc2c(NC(=O)c3ccncc3)cccc2C1=O,IC50,[4],0.288 µM
same,IC50,[1],0.001 µM
C[C@H]1CN([C@@H](C)CO)C(=O)c2cccc(NC(=O)c3ccncc3)c2O[C@@H]1CN(C)Cc1ccccc1,solubility,[5],100 µM
same,IC50,[1],0.012 µM
COc1ccc(CN(C)C[C@H]2Oc3c(NC(=O)c4ccncc4)cccc3C(=O)N([C@@H](C)CO)C[C@@H]2C)cc1,IC50,[1],0.127 µM
C[C@H]1CN([C@@H](C)CO)C(=O)c2cccc(NC(=O)c3ccncc3)c2O[C@@H]1CN(C)Cc1ccc(F)c(F)c1,IC50,[1],0.05 µM
CC(C)N1C[C@H](C)[C@@H](CN(C)Cc2cccc(Cl)c2)Oc2c(NC(=O)c3ccncc3)cccc2C1=O,IC50,[1],0.002 µM
C[C@H]1CN([C@@H](C)CO)C(=O)c2cccc(NC(=O)c3ccncc3)c2O[C@@H]1CN(C)Cc1cc(Cl)cc(Cl)c1,IC50,[1],0.01 µM
